As usually defined, the GI50 is the concentration at which growth is held to half of that of the control.

SMILES strings stand for the structures. Active and inactive are the calls of the source. No cut-off for these calls is given here. Some results are limits rather than exact numbers.

In the first test the test system is NCI-H1650. The test is described as follows: Cytotoxicity against human NCI-H1650 cells assessed as growth inhibition after 48 hrs by MTT assay. The format is functional.
Conditions: not given
The procedure, abridged:
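H1650 cells were exposed to drug for 48 h at five concentrations bracketing 1–40 μM in 10 μM steps, with MTT read-out. GI50 is given only where the data form a sigmoidal dose response.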
(In general: Formazan colour is commonly taken as a measure of viable cells.)
On to `O=S(=O)(c1ccc(OC(F)(F)F)cc1)N1CCCCC1CCN1c2ccccc2Sc2ccc(Cl)cc21` (stereo not drawn), for which the GI50 result is “inactive”.

Take `O=S(=O)(NCCCN1c2ccccc2CCc2ccccc21)c1ccc2c(c1)OCO2`: the GI50 entry is “inactive”. As for `CC(=O)NCCCN1c2ccccc2CCc2ccc(Cl)cc21`, the GI50 entry is “inactive”. In the case of `CN(CCCN1c2ccccc2CCc2ccc(Cl)cc21)S(=O)(=O)c1ccc(OC(F)(F)F)cc1`, the GI50 entry is “inactive”. Still for that read-out and setting: under `CN(C)S(=O)(=O)NCCCN1c2ccccc2CCc2ccccc21` stands “inactive”. Turning to `CC(C)S(=O)(=O)NCCCN1c2ccccc2CCc2ccc(Cl)cc21`, the GI50 entry is “inactive”.

As to `O=S(=O)(NCCCN1c2ccccc2CCc2ccccc21)c1cccnc1`, the GI50 result was “inactive”.

Take `CN(CCN1c2ccccc2Sc2ccc(Cl)cc21)S(=O)(=O)c1ccc(Cl)cc1`: the GI50 entry was “inactive”. `O=S(=O)(NCCCCN1c2ccccc2CCc2ccc(Cl)cc21)c1ccc(OC(F)(F)F)cc1`: the GI50 entry is “inactive”. For `O=C(NCCCN1c2ccccc2CCc2ccc(Cl)cc21)c1ccccc1`, the GI50 result is “inactive”. Regarding `CN(CCCN1c2ccccc2Sc2ccc(Cl)cc21)S(=O)(=O)c1ccc(Cl)cc1`, the GI50 entry was “inactive”.

Regarding `O=S(=O)(NCCCN1c2ccccc2CCc2ccc(Cl)cc21)C1CCCCC1`, the GI50 result is “inactive”. In the case of `O=C(NCCCN1c2ccccc2CCc2ccc(Cl)cc21)NS(=O)(=O)c1ccc(OC(F)(F)F)cc1`, the GI50 entry was “inactive”. `O=S(=O)(NCCCN1CCCCc2ccccc21)c1ccc(Cl)cc1`: the GI50 entry is “inactive”. Same read-out and setting: under `CN(CCN1c2ccccc2CCc2ccc(Cl)cc21)S(=O)(=O)c1ccc(C(F)(F)F)cc1` stands “inactive”. Take `O=S(=O)(c1ccc(Cl)cc1)N1CCC(=C2c3ccccc3CCc3ccccc32)CC1`: the GI50 result was “inactive”.

Regarding `O=S(=O)(NCCCN1CCCCc2ccccc21)c1ccc(OC(F)(F)F)cc1`, the GI50 result is “inactive”. Still for that read-out and setting: next, `O=S(=O)(c1ccc(Cl)cc1)N1CCCCC1CCN1c2ccccc2Sc2ccc(Cl)cc21` (stereo not drawn): “inactive”.

The same test, now with this note: NCI-H1650, 48 h.
On to `COc1ccc(S(=O)(=O)NCCCN2c3ccccc3Sc3ccc(Cl)cc32)cc1`, for which the GI50 was more than 40 µM. As to `O=S(=O)(NCCCN1c2ccccc2CCc2ccc(Cl)cc21)c1ccc(C(F)(F)F)cc1`, the GI50 was 12.6 µM. `O=S(=O)(NCCCN1c2ccccc2CCc2ccc(Cl)cc21)c1ccc2ccccc2c1`: the GI50 is more than 40 µM. Turning to `O=S(=O)(NC1CCC2(OC1)c1ccccc1CCc1ccccc12)c1ccccc1` (stereo not drawn), the GI50 stood at 22 µM. Turning to `O=S(=O)(NCCCN1c2ccccc2CCc2ccc(Cl)cc21)c1ccc(Cl)c(Cl)c1`, the GI50 amounted to 21.3 µM.

As for `O=S(=O)(NCCCN1c2ccccc2CCc2cncnc21)c1ccc(OC(F)(F)F)cc1`, the GI50 was more than 40 µM.

Turning to `CN(C)CCC=C1c2ccccc2CCc2ccccc21` [AMITRIPTYLINE], the GI50 is more than 40 µM. Regarding `O=S(=O)(NCCCN1c2ccccc2CCc2ccc(Cl)cc21)c1ccccc1OC(F)(F)F`, the GI50 stood at 25 µM. On to `O=S(=O)(NCCCN1c2ccccc2CCc2ccc(Cl)cc21)c1cc(Cl)sc1Cl`, for which the GI50 came to 25 µM.

Turning to `CC(CN1c2ccccc2Sc2ccccc21)N(C)C` (stereo not drawn) [PROMETHAZINE], the GI50 is more than 40 µM. Turning to `Cc1nn(C)c(Cl)c1S(=O)(=O)NCCCN1c2ccccc2CCc2ccccc21`, the GI50 was more than 40 µM. `O=S(=O)(NC1CCC(=C2c3ccccc3CCc3ccccc32)CC1)c1ccc(OC(F)(F)F)cc1` (stereo not drawn): the GI50 is 20 µM.

Consider `O=S(=O)(NCCN1c2ccccc2CCc2ccc(Cl)cc21)c1ccc(C(F)(F)F)cc1`, for which the GI50 is 16.4 µM. Same read-out and setting: next, `O=S(=O)(NC1CCC2(OC1)c1ccccc1CCc1ccccc12)c1ccc(C(F)(F)F)cc1` (stereo not drawn): 15 µM; `O=S(=O)(NCC/C=C1/c2ccccc2Sc2ccc(Cl)cc21)c1ccc(Cl)cc1`: more than 40 µM; `O=S(=O)(NCCCN1c2ccccc2CCc2ccccc21)c1ccc(Oc2ccccc2)nc1`: more than 40 µM.

Consider `O=S(=O)(NC1CCOC2(C1)c1ccccc1CCc1ccccc12)c1ccc(Cl)cc1` (stereo not drawn), for which the GI50 is more than 40 µM. With `O=S(=O)(NCCN1c2ccccc2Sc2ccc(Cl)cc21)c1ccc(C(F)(F)F)cc1`, the GI50 was 25 µM. In the case of `Cc1ccc(S(=O)(=O)NCCCCN2c3ccccc3Sc3ccc(Cl)cc32)cc1`, the GI50 is more than 40 µM. `O=S(=O)(NC1CCC2(OC1)c1ccccc1CCc1ccccc12)c1ccc(OC(F)(F)F)cc1` (stereo not drawn): the GI50 amounted to 13 µM. On to `O=S(=O)(NC1CCOC2(C1)c1ccccc1CCc1ccccc12)c1ccc(OC(F)(F)F)cc1` (stereo not drawn), for which the GI50 was more than 40 µM. Regarding `O=S(=O)(N[C@H]1CC[C@H](N2c3ccccc3CCc3ccccc32)CC1)c1ccc(Cl)cc1`, the 50% growth inhibitory concentration (GI50) is 15 µM. Consider `O=S(=O)(NCCC=C1c2ccccc2CCc2ccccc21)c1ccc(Cl)cc1`, for which the GI50 was 18 µM. For `O=S(=O)(N[C@H]1CCC[C@@H](N2c3ccccc3CCc3ccccc32)C1)c1ccc(OC(F)(F)F)cc1`, the GI50 came out at 25 µM. `O=S(=O)(NCCN1c2ccccc2Sc2ccc(Cl)cc21)c1ccc(OC(F)(F)F)cc1`: the GI50 is 25 µM. As to `O=S(=O)(NCCNC1c2ccccc2CCc2ccccc21)c1ccc(OC(F)(F)F)cc1`, the GI50 is 25 µM. On the same count and under the same terms, next, `O=S(=O)(NC1CCC2(OC1)c1ccccc1CCc1ccccc12)c1ccc(Cl)cc1` (stereo not drawn): 25 µM. In the case of `O=S(=O)(NCCCN1c2ccccc2CCc2ccccc21)c1cnc(Cl)c(Br)c1`, the GI50 is more than 40 µM. For `N#Cc1ccc(S(=O)(=O)NCCCN2c3ccccc3Sc3ccc(Cl)cc32)cc1`, the GI50 is more than 40 µM. With `O=S(=O)(NCCCN1c2ccccc2CCc2ncccc21)c1ccc(Cl)cc1`, the GI50 is 30 µM. For the molecule `Cc1ccc(S(=O)(=O)NCCN2c3ccccc3Sc3ccc(Cl)cc32)cc1`, the GI50 is 24.4 µM. Turning to `O=S(=O)(NCCN1c2ccccc2CCc2ccc(Cl)cc21)c1ccc(Cl)cc1`, the GI50 came to 19.1 µM. Consider `NCCCN1c2ccccc2CCc2ccc(Cl)cc21`, for which the GI50 stood at 10 µM. Regarding `N#Cc1ccc(S(=O)(=O)NCCCN2c3ccccc3CCc3ccc(Cl)cc32)cc1`, the GI50 was determined as 20 µM. In the case of `O=S(=O)(NCCCN1c2ccccc2CCc2ccccc21)c1ccc(-n2cccn2)cc1`, the GI50 is more than 40 µM.
